“And” between values parts separate entries of the source, which are not always exact repeats. Equal entries are not always repeated.
System: Fibroblast
Assay: Multiplex assay against human fibroblast
Assay type: toxicity, cell-based
How it was run: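 On a CQ1 microscope at 37°C and 5% CO2, live cells were imaged after compound addition. They had been stained at seeding with Hoechst33342, BioTracker Green Microtubule Cytoskeleton Dye, MitoTracker Red and Annexin V Alexa Fluor 680. CellPathfinder machine-learning gating assigned cells to Hoechst high-intensity objects or normal cells, normal cells to healthy, pyknosed or fragmented nuclei, and pyknosed cells to mitotic or apoptotic. Tubulin, mitochondrial-mass and membrane-permeability phenotypes are per cents of healthy-nucleus cells.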

[1] = 12 h, 1 µM, compound concentration 1 uM
[2] = 12 h, 10 µM, compound concentration 10 uM
[3] = 24 h, 1 µM, compound concentration 1 uM
[4] = 24 h, 10 µM, compound concentration 10 uM
[5] = 48 h, 1 µM, compound concentration 1 uM
[6] = 48 h, 10 µM, compound concentration 10 uM

Question: With CN(C)CCOc1ccc(/C(=C(/CCCO)c2ccccc2)c2ccc(O)cc2)cc1 as the compound, how does the “Population Apoptotic (%)” value [1] read?
Answer: 9.46% and 11.76%

Question: What about the “Population Fragmented Nuclei (%)” value [1] of the same compound?
Answer: 12.72% and 6.58%

Question: And the “Population Healthy Nuclei (%)” value [1]?
Answer: 54.82% and 78.51%

Question: What about the “Population Hoechst High Intensity Objects (%)” value [1] of the same compound?
Answer: 0%

Question: What about the “Population Membrane Permeable-Phenotype (%)” value [1] of the same compound?
Answer: 2.4% and 1.12%

Question: What about the “Population Mitochondria Different-Phenotype (%)” value [1] of the same compound?
Answer: 12.8% and 16.2%

Question: What about the “Population Mitotic Cells (%)” value [1] of the same compound?
Answer: 90.54% and 88.24%

Question: And the “Population Normal (%)” value [1]?
Answer: 100%

Question: What about the “Population Pyknosed Nuclei (%)” value [1] of the same compound?
Answer: 32.46% and 14.91%

Question: What about the “Population Tubulin-Different-Phenotype (%)” value [1] of the same compound?
Answer: 20.8% and 30.73%

Question: And the “Total Cell Count” value [1]?
Answer: 228

Question: And the “Population Apoptotic (%)” value [2]?
Answer: 12.82% and 32.5%

Question: What about the “Population Fragmented Nuclei (%)” value [2] of the same compound?
Answer: 12.81% and 6.25%

Question: What about the “Population Healthy Nuclei (%)” value [2] of the same compound?
Answer: 54.96% and 65.97%

Question: And the “Population Hoechst High Intensity Objects (%)” value [2]?
Answer: 0%

Question: And the “Population Membrane Permeable-Phenotype (%)” value [2]?
Answer: 12.03% and 4.21%

Question: And the “Population Mitochondria Different-Phenotype (%)” value [2]?
Answer: 33.83% and 24.74%

Question: What about the “Population Mitotic Cells (%)” value [2] of the same compound?
Answer: 87.18% and 67.5%

Question: What about the “Population Normal (%)” value [2] of the same compound?
Answer: 100%

Question: And the “Population Pyknosed Nuclei (%)” value [2]?
Answer: 32.23% and 27.78%

Question: What about the “Population Tubulin-Different-Phenotype (%)” value [2] of the same compound?
Answer: 69.92% and 80%

Question: What about the “Total Cell Count” value [2] of the same compound?
Answer: 242 and 288

Question: What about the “Population Fragmented Nuclei (%)” value [3] of the same compound?
Answer: 7.69% and 4.15%

Question: What about the “Population Healthy Nuclei (%)” value [3] of the same compound?
Answer: 73.68% and 82.16%

Question: And the “Population Hoechst High Intensity Objects (%)” value [3]?
Answer: 0%

Question: What about the “Population Membrane Permeable-Phenotype (%)” value [3] of the same compound?
Answer: 2.2% and 3.03%

Question: And the “Population Mitochondria Different-Phenotype (%)” value [3]?
Answer: 9.34% and 7.58%

Question: And the “Population Mitotic Cells (%)” value [3]?
Answer: 93.48% and 78.79%

Question: And the “Population Normal (%)” value [3]?
Answer: 100%

Question: And the “Population Pyknosed Nuclei (%)” value [3]?
Answer: 18.62% and 13.69%

Question: And the “Population Tubulin-Different-Phenotype (%)” value [3]?
Answer: 22.53% and 32.32%

Question: And the “Total Cell Count” value [3]?
Answer: 247 and 241

Question: And the “Population Apoptotic (%)” value [4]?
Answer: 20.78% and 46.67%

Question: And the “Population Fragmented Nuclei (%)” value [4]?
Answer: 6.59% and 4.58%

Question: What about the “Population Healthy Nuclei (%)” value [4] of the same compound?
Answer: 63.57% and 79.58%

Question: And the “Population Hoechst High Intensity Objects (%)” value [4]?
Answer: 0%

Question: And the “Population Membrane Permeable-Phenotype (%)” value [4]?
Answer: 6.1% and 8.41%

Question: What about the “Population Mitochondria Different-Phenotype (%)” value [4] of the same compound?
Answer: 37.8% and 22.57%

Question: What about the “Population Mitotic Cells (%)” value [4] of the same compound?
Answer: 79.22% and 53.33%

Question: What about the “Population Normal (%)” value [4] of the same compound?
Answer: 100%

Question: What about the “Population Pyknosed Nuclei (%)” value [4] of the same compound?
Answer: 29.84% and 15.85%

Question: What about the “Population Tubulin-Different-Phenotype (%)” value [4] of the same compound?
Answer: 85.37% and 84.07%

Question: And the “Total Cell Count” value [4]?
Answer: 258 and 284

Question: What about the “Population Apoptotic (%)” value [5] of the same compound?
Answer: 53.33% and 35.71%

Question: What about the “Population Fragmented Nuclei (%)” value [5] of the same compound?
Answer: 8.78% and 7.97%

Question: What about the “Population Healthy Nuclei (%)” value [5] of the same compound?
Answer: 85.5% and 86.45%

Question: And the “Population Hoechst High Intensity Objects (%)” value [5]?
Answer: 0%

Question: And the “Population Membrane Permeable-Phenotype (%)” value [5]?
Answer: 0% and 4.61%

Question: What about the “Population Mitotic Cells (%)” value [5] of the same compound?
Answer: 46.67% and 64.29%

Question: What about the “Population Normal (%)” value [5] of the same compound?
Answer: 100%

Question: What about the “Population Pyknosed Nuclei (%)” value [5] of the same compound?
Answer: 5.73% and 5.58%

Question: And the “Total Cell Count” value [5]?
Answer: 262 and 251

Question: What about the “Population Apoptotic (%)” value [6] of the same compound?
Answer: 35.29% and 73.91%

Question: What about the “Population Fragmented Nuclei (%)” value [6] of the same compound?
Answer: 11.83% and 8.67%

Question: And the “Population Healthy Nuclei (%)” value [6]?
Answer: 83.6% and 83.67%

Question: What about the “Population Hoechst High Intensity Objects (%)” value [6] of the same compound?
Answer: 0%

Question: And the “Population Membrane Permeable-Phenotype (%)” value [6]?
Answer: 2.89% and 5.58%

Question: What about the “Population Mitochondria Different-Phenotype (%)” value [6] of the same compound?
Answer: 6.75% and 12.75%

Question: What about the “Population Mitotic Cells (%)” value [6] of the same compound?
Answer: 64.71% and 26.09%

Question: What about the “Population Normal (%)” value [6] of the same compound?
Answer: 100%

Question: And the “Population Pyknosed Nuclei (%)” value [6]?
Answer: 4.57% and 7.67%

Question: What about the “Population Tubulin-Different-Phenotype (%)” value [6] of the same compound?
Answer: 53.05% and 80.48%

Question: And the “Total Cell Count” value [6]?
Answer: 372 and 300

Question: Clc1ccccc1C(c1ccccc1)(c1ccccc1)n1cccn1 was tested. Which “Population Apoptotic (%)” value [1] did it give?
Answer: 14.29% and 24%

Question: What about the “Population Healthy Nuclei (%)” value [1] of the same compound?
Answer: 59.04% and 80.46%

Question: And the “Population Hoechst High Intensity Objects (%)” value [1]?
Answer: 0%

Question: What about the “Population Membrane Permeable-Phenotype (%)” value [1] of the same compound?
Answer: 4.08% and 0.71%

Question: What about the “Population Mitochondria Different-Phenotype (%)” value [1] of the same compound?
Answer: 5.1% and 12.14%

Question: What about the “Population Mitotic Cells (%)” value [1] of the same compound?
Answer: 85.71% and 76%

Question: What about the “Population Normal (%)” value [1] of the same compound?
Answer: 100%

Question: And the “Population Pyknosed Nuclei (%)” value [1]?
Answer: 25.3% and 14.37%

Question: And the “Total Cell Count” value [1]?
Answer: 166 and 174

Question: What about the “Population Apoptotic (%)” value [2] of the same compound?
Answer: 9.84% and 23.44%

Question: And the “Population Fragmented Nuclei (%)” value [2]?
Answer: 9.09% and 6.46%

Question: What about the “Population Healthy Nuclei (%)” value [2] of the same compound?
Answer: 63.18% and 69.2%

Question: What about the “Population Hoechst High Intensity Objects (%)” value [2] of the same compound?
Answer: 0%

Question: And the “Population Membrane Permeable-Phenotype (%)” value [2]?
Answer: 9.35% and 3.85%

Question: And the “Population Mitochondria Different-Phenotype (%)” value [2]?
Answer: 14.39% and 16.48%

Question: And the “Population Mitotic Cells (%)” value [2]?
Answer: 90.16% and 76.56%

Question: And the “Population Normal (%)” value [2]?
Answer: 100%

Question: And the “Population Pyknosed Nuclei (%)” value [2]?
Answer: 27.73% and 24.33%

Question: And the “Population Tubulin-Different-Phenotype (%)” value [2]?
Answer: 30.22% and 45.6%

Question: What about the “Total Cell Count” value [2] of the same compound?
Answer: 220 and 263

Question: And the “Population Fragmented Nuclei (%)” value [3]?
Answer: 12.05% and 9.29%

Question: And the “Population Healthy Nuclei (%)” value [3]?
Answer: 71.08% and 85.25%

Question: What about the “Population Hoechst High Intensity Objects (%)” value [3] of the same compound?
Answer: 0%

Question: And the “Population Membrane Permeable-Phenotype (%)” value [3]?
Answer: 4.24% and 2.56%

Question: What about the “Population Mitochondria Different-Phenotype (%)” value [3] of the same compound?
Answer: 3.39% and 8.97%

Question: And the “Population Mitotic Cells (%)” value [3]?
Answer: 96.43% and 60%

Question: What about the “Population Normal (%)” value [3] of the same compound?
Answer: 100%

Question: What about the “Population Tubulin-Different-Phenotype (%)” value [3] of the same compound?
Answer: 10.17% and 21.15%

Question: And the “Total Cell Count” value [3]?
Answer: 166 and 183

Question: And the “Population Apoptotic (%)” value [4]?
Answer: 13.04% and 31.25%

Question: And the “Population Healthy Nuclei (%)” value [4]?
Answer: 67.26% and 79.55%

Question: What about the “Population Hoechst High Intensity Objects (%)” value [4] of the same compound?
Answer: 0%

Question: What about the “Population Membrane Permeable-Phenotype (%)” value [4] of the same compound?
Answer: 9.87% and 0.95%

Question: What about the “Population Mitochondria Different-Phenotype (%)” value [4] of the same compound?
Answer: 7.24% and 10.95%

Question: And the “Population Mitotic Cells (%)” value [4]?
Answer: 86.96% and 68.75%

Question: And the “Population Normal (%)” value [4]?
Answer: 100%

Question: What about the “Population Pyknosed Nuclei (%)” value [4] of the same compound?
Answer: 20.35% and 18.18%

Question: And the “Population Tubulin-Different-Phenotype (%)” value [4]?
Answer: 45.39% and 44.29%

Question: What about the “Total Cell Count” value [4] of the same compound?
Answer: 226 and 264

Question: And the “Population Apoptotic (%)” value [5]?
Answer: 40% and 22.22%

Question: What about the “Population Fragmented Nuclei (%)” value [5] of the same compound?
Answer: 11.92% and 7.69%

Question: And the “Population Healthy Nuclei (%)” value [5]?
Answer: 82.9% and 87.69%

Question: And the “Population Hoechst High Intensity Objects (%)” value [5]?
Answer: 0%

Question: What about the “Population Membrane Permeable-Phenotype (%)” value [5] of the same compound?
Answer: 0.62% and 0.58%

Question: What about the “Population Mitochondria Different-Phenotype (%)” value [5] of the same compound?
Answer: 11.25% and 3.51%

Question: What about the “Population Mitotic Cells (%)” value [5] of the same compound?
Answer: 60% and 77.78%

Question: And the “Population Normal (%)” value [5]?
Answer: 100%

Question: What about the “Population Pyknosed Nuclei (%)” value [5] of the same compound?
Answer: 5.18% and 4.62%

Question: And the “Total Cell Count” value [5]?
Answer: 193 and 195

Question: And the “Population Apoptotic (%)” value [6]?
Answer: 30.77% and 42.86%

Question: And the “Population Fragmented Nuclei (%)” value [6]?
Answer: 9.35% and 4.71%

Question: And the “Population Healthy Nuclei (%)” value [6]?
Answer: 85.37% and 89.8%

Question: And the “Population Hoechst High Intensity Objects (%)” value [6]?
Answer: 0%

Question: What about the “Population Membrane Permeable-Phenotype (%)” value [6] of the same compound?
Answer: 1.9% and 3.49%

Question: What about the “Population Mitochondria Different-Phenotype (%)” value [6] of the same compound?
Answer: 13.33% and 6.11%

Question: What about the “Population Mitotic Cells (%)” value [6] of the same compound?
Answer: 69.23% and 57.14%

Question: And the “Population Normal (%)” value [6]?
Answer: 100%

Question: And the “Population Pyknosed Nuclei (%)” value [6]?
Answer: 5.28% and 5.49%

Question: And the “Population Tubulin-Different-Phenotype (%)” value [6]?
Answer: 14.76% and 36.24%

Question: And the “Total Cell Count” value [6]?
Answer: 246 and 255
